This note sets out measurements from ChEMBL document CHEMBL1125201, “C-glycosidic analogues of lipid A and lipid X: synthesis and biological activities” (J Med Chem, 1991).

Structures are written as SMILES.

One data set has as its system Mus musculus. The experiment in a line: Survival rate of the nonspecific resistance against Pseudomonas aeruginosa infection after intraperitoneal administration in ten mice. It is filed as functional. Set-up: unit: surviving mice (of 10). A digest of the protocol: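 Compound (12.5 mg/kg, single dose) given ip to myelosuppressed mice on day -1, then iv infection with P. aeruginosa (Δ12) on day 0 at an LD35 inoculum; 10 mice per group; survival counted after 4-day observation; LPS (S. abortus equi) ip control group.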

Data set [1] in a line: Compound was evaluated for lethal dose after intravenous administration. The format is toxicity, organism-based. Particulars: mouse, in vivo. A digest of the protocol:
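Mice (C57BL/6, groups of six) given serial dilutions of compound iv via tail vein in pyrogen-free saline, with galactosamine 400 mg/kg ip given at the same time to sensitize to endotoxin; lethal toxicity recorded as LD50.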

A further data set concerns Pseudomonas aeruginosa. The experiment in a line: Compound was evaluated for effective dose required for the nonspecific resistance against Pseudomonas aeruginosa after intraperitoneal administration. Particulars: ip. It is filed as functional. A digest of the protocol: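 Myelosuppressed mice got the compound ip on day -1 and were infected iv with P. aeruginosa (Δ12) on day 0 at an LD35 inoculum. Survival was scored over 4 days. ED50 was calculated by Probit analysis with confidence limits. Disaccharides were tested as lysine salts.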

In the data set on Mus musculus, `CCCCCCCCCCCCCC(=O)O[C@H](CCCCCCCCCCC)CC(=O)O[C@H]1[C@H](O)[C@H](CO)O[C@@H](CC(=O)O)[C@@H]1NC(=O)C[C@H](O)CCCCCCCCCCC` had a Survival rate of 2.

As a reminder, the LD50 is the dose expected to kill half of the subjects tested. For orientation: ED50 means the dose that gives a 50% effect, or the effect in half of the subjects. `CCCCCCCCCCCCCC(=O)O[C@H](CCCCCCCCCCC)CC(=O)OC1C(O)C(CO)OC(OP(=O)(O)O)C1NC(=O)C[C@H](O)CCCCCCCCCCC` (stereo not given in full): the LD50 in data set [1] amounted to 0.3 mg/kg. Also, in the data set with Mus musculus, the Survival rate was determined as 9. Also, the ED50 in the data set with Pseudomonas aeruginosa is 1.7 mg/kg.

In the data set on Mus musculus, `CCCCCCCCCCC[C@@H](O)CC(=O)NC1C(OP(=O)(O)O)OC(CO)C(O)C1OC(=O)C[C@H](O)CCCCCCCCCCC` (stereo not given in full) showed a Survival rate of 0.

For the compound `CCCCCCCCCCC[C@@H](O)CC(=O)NC1C(CC(=O)O)OC(CO)C(OC(=O)C[C@H](O)CCCCCCCCCCC)C1OC(=O)C[C@H](O)CCCCCCCCCCC` (stereo not given in full), the median lethal dose (LD50) in data set [1] was 1 mg/kg. This compound also showed a Survival rate in the data set with Mus musculus of 10. Besides, in the data set with Pseudomonas aeruginosa, the ED50 stood at 1.1 mg/kg.

Regarding `CCCCCCCCCCC[C@@H](O)CC(=O)NC1C(CC(=O)O)OC(COC2OC(CO)C(O)C(OC(=O)C[C@H](O)CCCCCCCCCCC)C2NC(=O)C[C@H](O)CCCCCCCCCCC)C(O)C1OC(=O)C[C@H](O)CCCCCCCCCCC` (stereo not given in full), the 50% lethal dose (LD50) in data set [1] was about 5.2 mg/kg. In the data set on Mus musculus, the Survival rate amounted to 10. Besides, in the data set on Pseudomonas aeruginosa, the median effective dose (ED50) came to 1.5 mg/kg.

On to `CCCCCCCCCCC[C@@H](O)CC(=O)NC1C(OCC2OC(OP(=O)(O)O)C(NC(=O)C[C@H](O)CCCCCCCCCCC)C(OC(=O)C[C@H](O)CCCCCCCCCCC)C2O)OC(CO)C(O)C1OC(=O)C[C@H](O)CCCCCCCCCCC` (stereo not given in full), for which, in data set [1], the LD50 came to 3.5 mg/kg. The compound further registered a Survival rate in the data set on Mus musculus of 8. This compound also came in with a 50% effective dose (ED50) in the data set with Pseudomonas aeruginosa of 3.4 mg/kg.

`CCCCCCCCCCC[C@@H](O)CC(=O)NC1C(OCC2OC(CC(=O)O)C(NC(C)=O)C(OC(=O)C[C@H](O)CCCCCCCCCCC)C2O)OC(CO)C(O)C1OC(=O)C[C@H](O)CCCCCCCCCCC` (stereo not given in full): the Survival rate with Mus musculus was 7.

`CCCCCCCCCCC[C@@H](O)CC(=O)OC1C(O)C(CO)OC(CC(=O)O)[C@@H]1NC(C)=O` (stereo not given in full) returned a Survival rate in the data set with Mus musculus of 1.

For `CCCCCCCCCCC[C@@H](O)CC(=O)NC1C(OP(=O)(O)O)OC(CO)C(OC(=O)C[C@H](O)CCCCCCCCCCC)C1OC(=O)C[C@H](O)CCCCCCCCCCC` (stereo not given in full), the LD50 in data set [1] came out at 0.8 mg/kg. This compound also registered a Survival rate with Mus musculus of 10. In the data set on Pseudomonas aeruginosa, this compound returned an ED50 of 1.1 mg/kg.

Turning to `CCCCCCCCCCC[C@@H](O)CC(=O)N[C@H]1C(CC(=O)O)OC(CO)C(O)C1OC(=O)C[C@H](O)CCCCCCCCCCC` (stereo not given in full), in the data set on Mus musculus, the Survival rate amounted to 4.

For `CCCCCCCCCCC[C@@H](O)CC(=O)N[C@H]1C(CC(=O)O)OC(CO)C(O)C1O` (stereo not given in full), in the data set with Mus musculus, the Survival rate is reported as 0.

With `CCCCCCCCCCCCCC(=O)O[C@H](CCCCCCCCCCC)CC(=O)O[C@H]1[C@H](O)[C@H](CO)O[C@H](CC(=O)O)[C@@H]1NC(=O)C[C@H](O)CCCCCCCCCCC` (stereo in doubt; 13a), the Survival rate in the data set with Mus musculus came out at 4.

For the compound `CCCCCCCCCCCCCC(=O)O[C@H](CCCCCCCCCCC)CC(=O)O[C@H]1[C@H](O)[C@H](CO)O[C@H](CC(=O)O)[C@@H]1NC(=O)C[C@H](O)CCCCCCCCCCC` (stereo in doubt; 17b), in data set [1], the LD50 is 0.2 mg/kg. This compound also came in with a Survival rate with Mus musculus of 9. In addition, it took a dose of 1.8 mg/kg to reach the 50% effect level in the data set with Pseudomonas aeruginosa (ED50).
